Measurements: ChEMBL document CHEMBL1138580, “Natural polyprenylated benzophenones inhibiting cysteine and serine proteases” (Eur J Med Chem, 2009)
The source made the active and inactive calls. No cut-off for these calls is given here.

Assays:
[1] = target: T1, Papain (Carica papaya, UniProt P00784); experiment: Inhibition of Carica papaya papain by spectrofluorimetry
T1 sequence (P00784 whole entry): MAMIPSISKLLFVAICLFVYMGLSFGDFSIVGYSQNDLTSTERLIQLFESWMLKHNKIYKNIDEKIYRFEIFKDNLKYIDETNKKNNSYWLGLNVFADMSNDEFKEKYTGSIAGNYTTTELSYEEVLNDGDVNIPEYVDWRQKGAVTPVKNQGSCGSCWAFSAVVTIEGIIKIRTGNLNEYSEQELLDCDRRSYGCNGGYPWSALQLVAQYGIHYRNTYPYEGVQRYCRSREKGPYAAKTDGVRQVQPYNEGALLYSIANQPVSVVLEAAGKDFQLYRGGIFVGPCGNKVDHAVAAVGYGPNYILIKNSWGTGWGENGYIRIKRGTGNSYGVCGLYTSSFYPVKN
In short: (§1)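 Enzyme (papain and CatB DTT 10 mM-activated; trypsin not) incubated 5 min at 25 °C with DMSO-dissolved inhibitor, five concentrations; Z-FR-AMC started reaction, AMC ex 380/em 460 nm. Papain: phosphate 50 mM pH 6.8, EDTA 1.0 mM, 7.8 nM. CatB: Tris–HCl 50 mM pH 7.5, EDTA 5 mM, 1.0 nM. Trypsin: Tris–HCl pH 7.5, CaCl2 10 mM, 56.1 nM. IC50 from time-course dose–response; triplicate.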

[2] = Inhibition of trypsin by spectrofluorimetry
[3] = target: Cathepsin B (Homo sapiens, UniProt P07858); experiment: Inhibition of cathepsin B by spectrofluorimetry; in short: as §1
[4] = target: T2, Papain (Carica papaya) (UniProt P00784); experiment: Inhibition of Carica papaya papain at 50 uM preincubated for 5 mins before addition of increasing concentration of substrate Z-FR-AMC
T2 sequence (whole entry): T1 sequence (P00784 whole entry)

[5] = Inhibition of trypsin at 50 uM preincubated for 5 mins before addition of increasing concentration of substrate Z-FR-AMC
[6] = target: T2, Papain (Carica papaya); experiment: Inhibition of Carica papaya papain at 50 uM preincubated before DTT addition by fluorescence measurement
[7] = target: T2, Papain (Carica papaya); experiment: Inhibition of Carica papaya papain assessed as residual enzyme activity at 9 uM after 30 mins
[8] = Inhibition of trypsin assessed as residual enzyme activity at 10 uM after 30 mins
[9] = target: T3, Cathepsin G (Homo sapiens, UniProt P08311); experiment: Inhibition of cathepsin G by spectrofluorimetry
T3 sequence (P08311 whole entry): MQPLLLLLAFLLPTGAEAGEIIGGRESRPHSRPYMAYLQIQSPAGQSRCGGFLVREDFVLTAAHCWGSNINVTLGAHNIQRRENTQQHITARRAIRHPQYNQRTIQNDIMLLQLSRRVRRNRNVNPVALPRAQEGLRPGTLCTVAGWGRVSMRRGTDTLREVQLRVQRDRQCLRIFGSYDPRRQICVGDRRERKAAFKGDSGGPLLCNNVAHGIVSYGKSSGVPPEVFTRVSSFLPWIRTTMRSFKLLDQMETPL

[10] = target: T2, Papain (Carica papaya); details: 0.2 uM
[11] = target: T2, Papain (Carica papaya); details: 0.5 uM

SMILES | IC50 [1] | IC50 [2] | IC50 [3] | inhibition [4] | inhibition [5] | inhibition [6] | inhibition [7] | inhibition [8] | IC50 [9] | inhibition [10] | inhibition [11]
O=C(c1ccccc1O)c1ccc(O)cc1O | 693 µM | 301 µM | 198 µM | inactive | inactive | inactive | – | – | – | – | –
CC(=O)N[C@@H](CC(C)C)C(=O)N[C@@H](CC(C)C)C(=O)N[C@H](C=O)CCCNC(=N)N [LEUPEPTIN] | – | – | 0.047 µM | – | – | – | – | – | – | – | –
CC(C)=CC[C@H]1C[C@@]2(CC=C(C)C)C(=O)C(C(=O)c3ccccc3)=C(O)[C@H](C2=O)C1(C)C [GARCINIAPHENONE] | 131 µM | 104 µM | 103 µM | inactive | inactive | inactive | Active | Active | – | – | –
CC(C)=CCC[C@]1(C)[C@@H](CC=C(C)C)C[C@]2(CC=C(C)C)C(=O)[C@@]1(CC=C(C)C)C(=O)C(C(=O)c1ccc(O)c(O)c1)=C2O [GUTTIFERONE A] | 1.9 µM | – | 2.1 µM | Active | – | Active | Active | – | 2.7 µM | – | –
O=C(c1ccccc1)c1ccccc1 [BENZOPHENONE] | 3460 µM | 3470 µM | 289 µM | inactive | inactive | inactive | – | – | – | – | –
CC(C)C[C@H](NC(=O)[C@H]1O[C@@H]1C(=O)O)C(=O)NCCCCN=C(N)N [E-64] | 0.047 µM | – | – | – | – | – | – | – | – | Active | Active
